# Bioassay records as filed in PubChem BioAssay.
# HCT116 PTEN-null – growth suppression of PTEN-null HCT116, primary screen, cell-based, CellTiter-Glo. HCT116 PTEN-null viability, 60 h; active compounds read low. viability, % at 10 µM. 140,000 compounds, 1.2% hits. AID 827, 2007;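 active means viability at or below a set limit, 4 SD under the median of all tested compounds, cut at about 3.7% in these data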;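 further: PTEN knockout HCT116 line with beta catenin targeted HCT116 as companion control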
# Lung fibro prol – antiproliferative effect on LL 47 fibroblasts – human, LL 47 cells, CellTiter-Glo luminescence, primary screen; LL 47 human lung fibroblast viability, ATP luminescence; active compounds read low; viability, % at 10 µM; 85,000 compounds, 1.1% hits; AID 719, 2007;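 active means viability at or below 50% in the single dose screen; inactive means viability above 50%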;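 further: compound exposure lasted 72 h before the ATP readout; 100% = median luminescence of untreated cell-only wells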
#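 Material: human lung fibroblast line LL 47, low passage; Evaluation: viability percentage against median untreated-cell control; Buffer or medium: 15% FBS in IMEM; Incubation: 72 h compound exposure at 37 °C after overnight plating; Dosing: 0.1% DMSO in all compound wells; Measured by: CellTiter-Glo luminescence.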
# HCT116 bCat-KO – primary screen for growth suppressors in beta-catenin knockout HCT116 cells (colon tumor, human); HCT116 beta-catenin knockout viability, CellTiter-Glo, 60 h; active compounds read low; viability, % at 10 µM; 140,000 compounds, 1.5% hits; AID 818, 2007;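 active means viability at or under a set limit, the compound median less 4 SD, cut at about 6% in these data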;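 further: 0% = Hyamine 1622 control at 20 µM and 100% = untreated cell control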
# HUVEC prolif 384 – inhibitors of HUVEC proliferation, primary screen, cell-based, 384-well | CellTiter-Glo luminescence, 72 h; active compounds read low | viability, % at 10 µM (by protocol) | 86,000 compounds, 1.1% hits | AID 648, 2007;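 active means viability at or below 30%; inactive means viability above 30%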;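 further: 100% = median luminescence of DMSO-only cell control wells on each plate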
# H69AR growth 86K – proliferation blockers of H69AR lung cancer cells, primary screen, cell-based, human, 86K library; H69AR lung tumor viability, ATP luminescence, 72 h; active compounds read low; viability, % at 10 µM; 85,000 compounds, 6% hits; AID 598, 2007;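 active means viability at or below 40%; inactive means viability above 40%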;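 further: multidrug resistant small cell line overexpressing MRP-1 efflux transporter; 100% = mean luminescence of untreated control wells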
# * = called active by the depositor; · = no result shown. This is one part of a sample in which hits are shown more often than they occur.
SMILES,HCT116 PTEN-null,Lung fibro prol,HCT116 bCat-KO,HUVEC prolif 384,H69AR growth 86K
CN1c2ccccc2C(C)(C)C12CC(c1cccc(S(=O)(=O)N3CCCC3)c1)=NO2 (stereo not drawn),79.0,·,74.1,·,·
COc1cc(/C=c2\sc3n(c2=O)C(c2ccccc2)C(c2ccccc2)=NN=3)ccc1O (stereo not drawn),62.9,100.6,90.7,97.0,63.6
CCOc1cc(-c2c(C#N)c(N)nc3c2CCc2ccccc2-3)ccc1O,46.6,·,49.5,·,·
O=C(Nc1cc(N2CCOCC2)ncn1)NC1(C(F)(F)F)Oc2ccccc2O1,67.2,89.0,59.9,68.4,27.0*
O=C(Nc1ccc(Cl)cc1)N(C1=NCCC1)c1ccc(OC(F)F)cc1,89.0,109.4,77.9,81.7,74.7
COCC(C)N=C1NN=C(c2c[nH]c3ccccc23)CS1 (stereo not drawn),95.3,·,93.3,·,·
CN(C)c1ccc(-c2nn3c(-c4ccncc4)nnc3s2)cc1,·,91.2,·,65.3,32.2*
COc1ccc(C2=Nn3c(nnc3-c3ccncc3)SC2)cc1,73.4,87.5,77.5,62.8,61.2
CN(C)c1nc(N)c([N+](=O)[O-])c(NCCO)n1,98.6,·,94.4,·,·
CCCCN(CC)C(=O)CSc1nc2ccccc2c(=O)n1CC1COc2ccccc2O1 (stereo not drawn),67.0,89.0,77.9,89.5,60.8
c1cc2c3c(cccc3c1)NC1(CCCCC1)N2,92.0,83.0,90.9,70.2,97.0
Cc1c(C(=O)/C=C/c2cccs2)oc2ccc(F)cc12,64.6,88.9,65.1,84.9,21.4*
CCCc1nc(-c2cc3ccc(C)cc3[nH]c2=O)no1,88.6,99.4,83.1,93.8,101.4
Cc1ccc(N=Nc2c(C)[nH][nH]c2=O)c(C)c1,33.2,91.2,37.3,13.2*,24.2*
Cc1cc(Nc2cccc(F)c2)nc(NCc2ccccc2)n1,1.4*,·,2.9*,·,·
CCOc1ccccc1NC(=O)c1nc[nH]c1C(=O)Nc1ccccc1OCC,81.2,80.6,85.4,74.7,56.2
CC1(C)Oc2ccccc2OC1(O)c1ccc2ccccc2n1 (stereo not drawn),78.8,·,86.1,·,·
c1ccc(Cn2c(-c3cncs3)nc3ccccc32)cc1,79.3,95.4,88.5,110.7,92.6
Cn1cc(-c2nnc(-c3ccccc3)o2)c2ccccc21,81.9,59.5,84.1,18.5*,53.7
Cc1ccc(OC(=O)C2c3ccccc3Oc3ccccc32)cc1C,89.5,·,81.3,·,·
CCCCCCC(=O)N/N=C1\CCCc2ccccc21,96.9,·,92.8,·,·
CCCC(=O)N1CCN(c2ccc(NC(=O)c3cc4ccccc4o3)cc2Cl)CC1,96.3,16.1*,105.4,2.1*,13.5*
O=c1c(-c2cc3ccccc3o2)[n+]([O-])c2ccccc2n1OCc1ccccn1,93.7,94.5,98.3,66.0,35.8*
O=C(Nc1nc2ccc(S(=O)(=O)N3CCCC3)cc2s1)C1CCCCC1,18.9,46.6*,16.2,40.6,22.7*
CCOC(=O)/C=C1\SCC(=O)N1CC(=O)NC(C)c1ccc(F)cc1 (stereo not drawn),84.5,·,88.1,·,·
SMILES,HCT116 PTEN-null,Lung fibro prol,HCT116 bCat-KO,HUVEC prolif 384,H69AR growth 86K
COC(=O)c1cc(NC(=O)CC2SCCNC2=O)cc(C(=O)OC)c1 (stereo not drawn),107.4,108.4,104.0,102.9,85.9
O=C1Nc2ccccc2/C1=C/C(=O)c1cccs1,1.6*,33.9*,2.0*,68.0,0.7*
CNc1nnc(-c2ccc(N(C)C)cc2)s1,88.3,105.4,88.9,94.6,82.9
O=C(CSc1nnc(-c2ccccc2Cl)o1)Oc1ccc(Br)cc1,0.7*,110.0,0.9*,93.1,98.6
COc1ccc(CN(C)CC(=O)Nc2cc(OC)c([N+](=O)[O-])cc2C)c(OC)c1,71.6,·,67.4,·,·
CCc1ccc2[nH]c3nc(SCc4nnc(-c5ccc(C)cc5)o4)nnc3c2c1,45.6,44.4*,54.9,35.8,9.4*
COC(=O)c1cc(OC)c(OC)cc1NC(=O)c1ccccc1,60.2,99.0,20.5,71.4,39.2*
O=C(NN1C(=O)c2ccc3c4c(ccc(c24)C1=O)CC3)c1ccc(Br)cc1,97.2,·,87.5,·,·
